Results from article PMC4607565 (Bioorganic & medicinal chemistry letters, 2015).
Positions count from the first letter of the chain named. Entries after “also recorded” stand apart in the source; their conditions may differ. Like-named read-outs stand apart in the source and are kept apart here. Blank lines part the entries; values can stand above or below the compound they belong to.

Columns and labels:
human TG2 (V224 variant) = molecular target: T1, human TG2 (V224 variant) (Homo sapiens, UniProt P21980); assay: coupled GDH assay of TG2 deamidation of Cbz-Gln-Gly; type: biochemical; conditions: for mode of inhibition / activation: V224 TG2
T1 sequence (P21980 1-687): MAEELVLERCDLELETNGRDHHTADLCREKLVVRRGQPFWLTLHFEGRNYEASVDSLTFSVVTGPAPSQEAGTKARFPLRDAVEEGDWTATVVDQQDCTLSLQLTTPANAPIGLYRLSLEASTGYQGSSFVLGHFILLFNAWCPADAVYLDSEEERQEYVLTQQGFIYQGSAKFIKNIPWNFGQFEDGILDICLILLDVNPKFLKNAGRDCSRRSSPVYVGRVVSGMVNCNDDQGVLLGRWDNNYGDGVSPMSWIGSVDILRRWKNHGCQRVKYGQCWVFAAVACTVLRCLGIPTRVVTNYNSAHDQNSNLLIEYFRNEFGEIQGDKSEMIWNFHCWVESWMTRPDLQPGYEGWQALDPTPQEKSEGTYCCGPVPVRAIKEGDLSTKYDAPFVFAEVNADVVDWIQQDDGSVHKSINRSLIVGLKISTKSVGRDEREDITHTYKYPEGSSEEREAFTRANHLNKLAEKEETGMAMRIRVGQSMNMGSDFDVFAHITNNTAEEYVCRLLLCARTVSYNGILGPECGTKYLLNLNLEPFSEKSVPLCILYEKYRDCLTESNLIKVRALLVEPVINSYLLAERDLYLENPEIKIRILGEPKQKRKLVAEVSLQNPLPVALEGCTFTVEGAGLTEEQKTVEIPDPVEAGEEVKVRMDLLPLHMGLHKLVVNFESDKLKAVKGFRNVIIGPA

[1] = test system: extracellular TG2 in WI-38 fibroblasts; assay: 5-BP incorporation into extracellular matrix proteins of WI-38 fibroblasts; type: cell-based
Outline: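 WI-38 fibroblasts were grown to confluence, then pre-incubated with vehicle (1% DMSO) or test compound for 30 min. Cells were then given 200 μM 5-(biotinamido)pentylamine for 3 h, fixed and stained. Transamidation was scored as 5-BP incorporated into extracellular matrix proteins, imaged at 5 fields sampled across each well.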

TG2 [2] = molecular target: T2, TG2 (Homo sapiens, UniProt P21980); assay: microtiter plate transamidation assay; type: biochemical
T2 sequence (P21980 1-687): T1 sequence (P21980 1-687)
Outline: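 In a microtiter plate format, TG2 incorporated 5-BP into immobilized N,N-dimethylcasein. The incorporated biotin was quantified with streptavidin. Ca2+ was held at the sub-saturating level of 0.6 mM, and the test compound was assayed with or without the stable GTP analog GMP-PNP.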

TG2 [3] = molecular target: T2, TG2; assay: native PAGE analysis of open versus closed states
[4] = molecular target: T3, R580A mutant of human TG2 (Homo sapiens, UniProt P21980, R580A); assay: deamidation activity of R580A mutant; type: biochemical; conditions: [TG2] = 0.5 μM, [Ca2+] = 3 mM
T3 sequence (P21980 1-687 R580A): T1 sequence (P21980 1-687) with R580A
Outline: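 Deamidation by wild-type and R580A TG2 was measured side by side with test compound and the GTP analog GMP-PNP, at 0.5 μM enzyme and 3 mM Ca2+.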

[5] = molecular target: T4, truncated form of human TG2 (1-466) (Homo sapiens, UniProt P21980); assay: deamidation activity of truncated TG2; type: biochemical; conditions: [TG2] = 0.5 μM; [Ca2+] = 5 mM
T4 sequence (P21980 1-466): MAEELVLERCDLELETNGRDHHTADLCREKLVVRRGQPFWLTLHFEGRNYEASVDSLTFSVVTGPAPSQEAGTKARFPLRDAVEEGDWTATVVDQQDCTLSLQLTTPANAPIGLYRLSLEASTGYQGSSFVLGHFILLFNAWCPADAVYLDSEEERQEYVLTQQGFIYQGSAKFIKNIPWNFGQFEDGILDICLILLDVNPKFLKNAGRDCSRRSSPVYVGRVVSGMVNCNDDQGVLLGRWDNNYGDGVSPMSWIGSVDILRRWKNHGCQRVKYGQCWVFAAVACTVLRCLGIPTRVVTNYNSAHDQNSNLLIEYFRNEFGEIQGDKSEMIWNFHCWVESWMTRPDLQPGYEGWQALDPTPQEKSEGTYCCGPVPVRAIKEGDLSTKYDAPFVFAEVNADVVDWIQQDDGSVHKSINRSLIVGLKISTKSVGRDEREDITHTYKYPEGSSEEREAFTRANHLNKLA
Outline: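 The truncated TG2 (residues 1-466) lacks both C-terminal beta-barrel domains and was expressed and purified. It was tested against wild-type TG2 in the deamidation assay at 0.5 μM enzyme and 5 mM Ca2+. Activity was normalized to each protein's own maximum, since kcat and KM differ between the two proteins.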

[6] = molecular target: T5, TG2 S2A mutant (E396Q/N398S/D400N) (Homo sapiens, UniProt P21980, D400N/E396Q/N398S); assay: deamidation activity of S2A mutant; type: biochemical; conditions: [TG2] = 2.5 μM; [Ca2+] = 5 mM
T5 sequence (P21980 1-687 E396Q/N398S/D400N): T1 sequence (P21980 1-687) with E396Q, N398S, D400N

[7] = molecular target: T6, TG2 S2B mutant (E447Q/E451Q/E452Q/E454Q) (Homo sapiens, UniProt P21980, E447Q/E451Q/E452Q/E454Q); assay: deamidation activity of S2B mutant; type: biochemical; conditions: [TG2] = 2.5 μM; [Ca2+] = 5 mM
T6 sequence (P21980 1-687 E447Q/E451Q/E452Q/E454Q): T1 sequence (P21980 1-687) with E447Q, E451Q, E452Q, E454Q

TG2 [8] = conditions: cited from earlier work
[9] = molecular target: T3, R580A mutant of human TG2; conditions: cited from earlier work
TG2 [10] = molecular target: T2, TG2; conditions: active site-directed irreversible inhibitor; cited from earlier work

mode of inhibition / activation (human TG2 (V224 variant); Lineweaver-Burk analysis): non-competitive inhibitor
extent of inhibition of wild-type TG2 (human TG2 (V224 variant); [TG2] = 0.5 μM, [Ca2+] = 5 mM): partial inhibitory character
effect on transamidating activity of TG2 (TG2 [2]; 0.6 mM Ca2+ alone): agonism was not observed
effect on transamidation activity of TG2 (TG2 [2]; 0.6 mM Ca2+ and 100 μM GMP-PNP): markedly enhanced
influence on relative distribution of open versus closed states of TG2 (TG2 [3]): did not have a measurable influence
agonistic effect in the presence of GMP-PNP ([4]; R580A mutant): evident
inhibitory potency in R580A mutant versus wild-type [4]: unaltered
extent of inhibition of TG2 (1-466) [5]: total antagonist
inhibitory effect on S2A mutant compared with wild-type [6]: comparable inhibitory effect
effect on activity of S2B mutant [7]: no effect
Compound: COc1ccccc1C(=O)/C=C1/C(=O)Nc2cccc(Cl)c21 [CK-IV-55]
effect on TG2 catalytic activity at sub-saturating Ca2+ (human TG2 (V224 variant); sub-saturating Ca2+, 0.5-0.7 mM (legend of Figure 4A: 0.5-0.8 mM)): weak but reproducible agonism; also recorded: activated TG2
extracellular TG2 activity (5-BP incorporation) ([1]; 1 μM compound, 200 μM 5-BP, 3 h): activation of extracellular TG2
extracellular TG2 activity (5-BP incorporation) ([1]; 10 μM compound, 3 h): TG2 activity was suppressed compared to the 1 μM case

Compound: O=C1Nc2cccc(Cl)c2/C1=C\C(=O)c1ccc(Cl)cc1 [CK-IV-67]
extracellular TG2 activity (5-BP incorporation) ([1]; concentrations not given (data not shown)): higher absolute concentrations of the latter inhibitor were required to see elevated 5-BP incorporation

Compound: [Ca+2] [Ca^2+, reference compound]
mode of inhibition / activation (human TG2 (V224 variant); Lineweaver-Burk analysis): competitive activator
Ka, activation of V224 TG2 (human TG2 (V224 variant); Lineweaver-Burk analysis, [TG2] = 0.5 μM): 0.6 ± 0.3 mM
Kd (TG2 [8]; read-out: Kd, high-affinity Ca2+ binding site, one site (S1)): ~1 µM
Kd (TG2 [8]; read-out: Kd, lower-affinity Ca2+ binding sites, five sites): ~1000 µM

mode of inhibition / activation (human TG2 (V224 variant); Lineweaver-Burk analysis): competitive inhibitor
Compound: Nc1nc2c(ncn2[C@@H]2O[C@H](COP(=O)(O)OP(=O)(O)NP(=O)(O)O)[C@@H](O)[C@H]2O)c(=O)[nH]1 [GMP-PNP, reference compound]
inhibition of R580A mutant [9]: attenuated

Compound: Ac-P(DON)LPF-NH2
effect on TG2 conformation (TG2 [10]): locks TG2 in the open state
